Results taken from ChEMBL document CHEMBL2396577, “Design, synthesis and biological activity evaluation of desloratadine analogues as H1 receptor antagonists” (Bioorg Med Chem, 2013).

Tests used:
Mus musculus [1] = assay: Toxicity in mouse assessed as effect on pentobarbital sodium-induced hypnotic effect measured as recovery of righting reflex at 50 mg/kg pretreated for 30 mins prior to pentobarbital sodium-challenge; type: organism-based; design: dose 50 mg/kg; conditions: in vivo
Mus musculus [2] = assay: Toxicity in mouse assessed as effect on pentobarbital sodium-induced hypnotic effect measured as loss of righting reflex latency at 200 mg/kg pretreated for 30 mins prior to pentobarbital sodium-challenge; type: organism-based; design: dose 200 mg/kg; conditions: in vivo
Mus musculus [3] = assay: Toxicity in mouse assessed as excitement at 0.05 to 0.2 mg/kg measured for 7 days; type: organism-based; design: dose 0.05-0.2 mg/kg; conditions: in vivo, 168 h
Outline: (§1)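 Groups of 10 received saline 10 mL/kg, desloratadine 1 mg/kg, or compound at a low dose (0.05 mg/kg) or high dose (0.2 mg/kg), all at a dosing volume of 10 mL/kg. Over the following seven days, mental state, body activity and abnormal signs were observed: sleep, excitement, irritability, convulsion, salivation and muscle tremor.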

Mus musculus [4] = assay: Toxicity in mouse assessed as change in mental state at 0.05 to 0.2 mg/kg measured for 7 days; type: organism-based; design: dose 0.05-0.2 mg/kg; conditions: in vivo, 168 h; outline: as §1
Ileum [5] = assay: Toxicity in guinea pig ileum assessed as effect on acetylcholine-induced smooth muscle contraction at 0.2 ug/mL after 3 mins (reference value: 5.17 +/- 0.36 g); type: tissue-based, Cavia porcellus
[6] = target: Histamine H1 receptor (Cavia porcellus) (UniProt P31389); assay: Antagonist activity at histamine H1 receptor in guinea pig ileum assessed as inhibition of histamine-induced smooth muscle contraction at 0.2 mg/mL after 3 mins (reference value: 3.37 +/- 1.05 g); type: tissue-based
Cavia porcellus [7] = assay: Antiasthamatic activity in histamine-induced guinea pig asthma model assessed as prolongation of asthmogenic latent period at 0.01 mg/kg, ig pretreated for 60 mins prior to histamine-challenge (reference value: 127.10 +/- 40.46 seconds); type: functional; conditions: route intragastric
Mus musculus [8] = assay: Toxicity in mouse assessed as salivation at 0.05 to 0.2 mg/kg measured for 7 days; type: organism-based; design: dose 0.05-0.2 mg/kg; conditions: in vivo, 168 h; outline: as §1
Ileum [9] = assay: Toxicity in guinea pig ileum assessed as effect on acetylcholine-induced smooth muscle spasm at 0.2 ug/mL after 3 mins (reference value: 1.31 +/- 3.66%); type: tissue-based, Cavia porcellus; conditions: in vivo
Mus musculus [10] = assay: Toxicity in mouse assessed as change in body activity at 0.05 to 0.2 mg/kg measured for 7 days; type: organism-based; design: dose 0.05-0.2 mg/kg; conditions: in vivo, 168 h; outline: as §1
Mus musculus [11] = assay: Toxicity in mouse assessed as muscle tremor at 0.05 to 0.2 mg/kg measured for 7 days; type: organism-based, Muscle tissue; design: dose 0.05-0.2 mg/kg; conditions: in vivo, 168 h; outline: as §1
Mus musculus [12] = assay: Toxicity in mouse assessed as convulsion at 0.05 to 0.2 mg/kg measured for 7 days; type: organism-based; design: dose 0.05-0.2 mg/kg; conditions: in vivo, 168 h; outline: as §1
[13] = target: Histamine H1 receptor (Cavia porcellus) (UniProt P31389); assay: Antagonist activity at histamine H1 receptor in guinea pig ileum assessed as inhibition of histamine-induced smooth muscle spasm at 0.2 mg/mL after 3 mins (reference value: 1.27 +/- 5.65%); type: tissue-based; design: scale not given: the % may be the effect or the level left
Ileum [14] = assay: Toxicity in guinea pig ileum assessed as effect on acetylcholine-induced smooth muscle contraction at 0.6 ug/mL after 3 mins (reference value: 5.17 +/- 0.36 g); type: tissue-based, Cavia porcellus
Mus musculus [15] = assay: Toxicity in mouse assessed as effect on pentobarbital sodium-induced hypnotic effect measured as loss of righting reflex latency at 50 mg/kg pretreated for 30 mins prior to pentobarbital sodium-challenge; type: organism-based; design: dose 50 mg/kg; conditions: in vivo
Mus musculus [16] = assay: Toxicity in mouse assessed as sleep abnormality at 0.05 to 0.2 mg/kg measured for 7 days; type: organism-based; design: dose 0.05-0.2 mg/kg; conditions: in vivo, 168 h; outline: as §1
Mus musculus [17] = assay: Toxicity in mouse assessed as irritability at 0.05 to 0.2 mg/kg measured for 7 days; type: organism-based; design: dose 0.05-0.2 mg/kg; conditions: in vivo, 168 h; outline: as §1
Ileum [18] = assay: Toxicity in guinea pig ileum assessed as effect on acetylcholine-induced smooth muscle spasm at 0.6 ug/mL after 3 mins (reference value: 1.31 +/- 3.66%); type: tissue-based, Cavia porcellus; conditions: in vivo
Mus musculus [19] = assay: Toxicity in mouse assessed as effect on pentobarbital sodium-induced hypnotic effect measured as recovery of righting reflex at 100 mg/kg pretreated for 30 mins prior to pentobarbital sodium-challenge; type: organism-based; design: dose 100 mg/kg; conditions: in vivo
Ileum [20] = assay: Toxicity in guinea pig ileum assessed as effect on acetylcholine-induced smooth muscle spasm at 2 ug/mL after 3 mins (reference value: 1.31 +/- 3.66%); type: tissue-based, Cavia porcellus; conditions: in vivo
Ileum [21] = assay: Toxicity in guinea pig ileum assessed as effect on acetylcholine-induced smooth muscle spasm at 1.4 ug/mL after 3 mins (reference value: 1.31 +/- 3.66%); type: tissue-based, Cavia porcellus; conditions: in vivo
Ileum [22] = assay: Toxicity in guinea pig ileum assessed as effect on acetylcholine-induced smooth muscle contraction at 2 ug/mL after 3 mins (reference value: 5.17 +/- 0.36 g); type: tissue-based, Cavia porcellus
Ileum [23] = assay: Toxicity in guinea pig ileum assessed as effect on acetylcholine-induced smooth muscle contraction at 1.4 ug/mL after 3 mins (reference value: 5.17 +/- 0.36 g); type: tissue-based, Cavia porcellus
Ileum [24] = assay: Toxicity in guinea pig ileum assessed as effect on acetylcholine-induced smooth muscle spasm at 0.1 ug/mL after 3 mins (reference value: 1.31 +/- 3.66%); type: tissue-based, Cavia porcellus; conditions: in vivo
Ileum [25] = assay: Toxicity in guinea pig ileum assessed as effect on acetylcholine-induced smooth muscle contraction at 0.1 ug/mL after 3 mins (reference value: 5.17 +/- 0.36 g); type: tissue-based, Cavia porcellus
Mus musculus [26] = assay: Toxicity in mouse assessed as effect on pentobarbital sodium-induced hypnotic effect measured as loss of righting reflex latency at 1 mg/kg pretreated for 30 mins prior to pentobarbital sodium-challenge; type: organism-based; design: dose 1 mg/kg; conditions: in vivo
Outline: (§2)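 Mice, 10 per group. Groups: saline, pentobarbital alone, pentobarbital plus desloratadine 1 mg/kg, pentobarbital plus test agent at 0.05 or 0.2 mg/kg. 30 min after dosing, 1% pentobarbital sodium given i.p. at 100 mg/kg (10 mL/kg). Latency to loss of righting reflex and time to its recovery recorded, in min.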

Mus musculus [27] = assay: Toxicity in mouse assessed as effect on pentobarbital sodium-induced hypnotic effect measured as recovery of righting reflex at 1 mg/kg pretreated for 30 mins prior to pentobarbital sodium-challenge; type: organism-based; design: dose 1 mg/kg; conditions: in vivo; outline: as §2
Cavia porcellus [28] = assay: Antiasthamatic activity in histamine-induced guinea pig asthma model assessed as prolongation of asthmogenic latent period at 1 mg/kg, ig pretreated for 60 mins prior to histamine-challenge (reference value: 127.10 +/- 40.46 seconds); type: functional; conditions: route intragastric

Chain of Histamine H1 receptor (Cavia porcellus) (P31389 whole entry): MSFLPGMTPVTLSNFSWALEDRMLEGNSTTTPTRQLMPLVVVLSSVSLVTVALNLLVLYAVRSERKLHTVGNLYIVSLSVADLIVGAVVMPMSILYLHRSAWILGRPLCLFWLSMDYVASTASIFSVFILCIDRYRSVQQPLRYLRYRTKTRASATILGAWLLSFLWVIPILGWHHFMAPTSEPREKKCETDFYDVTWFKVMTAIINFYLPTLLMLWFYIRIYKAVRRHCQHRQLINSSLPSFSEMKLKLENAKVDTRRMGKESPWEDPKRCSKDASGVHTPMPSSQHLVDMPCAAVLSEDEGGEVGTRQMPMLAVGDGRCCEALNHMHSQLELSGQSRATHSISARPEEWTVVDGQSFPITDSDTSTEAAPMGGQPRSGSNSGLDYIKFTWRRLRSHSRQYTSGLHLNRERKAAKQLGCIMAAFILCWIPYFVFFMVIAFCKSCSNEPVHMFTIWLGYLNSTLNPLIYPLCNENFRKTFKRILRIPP

CCCN1CCC(=C2c3ccc(Cl)cc3CCc3cccnc32)CC1
Time (Mus musculus [1]): 76 min | Time (Mus musculus [2]): 1.61 min | Activity (Mus musculus [3]): Non-toxic | Activity (Mus musculus [4]): Non-toxic | Activity (Ileum [5]): 7.51 g | Activity [6]: 1.8 g | Time (Cavia porcellus [7]): 255.1 s | Activity (Mus musculus [8]): Non-toxic | Activity (Ileum [9]): 56.14% | Activity (Mus musculus [10]): Non-toxic | Activity (Mus musculus [11]): Non-toxic | Activity (Mus musculus [12]): Non-toxic | Activity [13]: 42.5% | Activity (Ileum [14]): 4.38 g | Time (Mus musculus [15]): 1.47 min | Activity (Mus musculus [16]): Non-toxic | Activity (Mus musculus [17]): Non-toxic | Activity (Ileum [18]): 73.09% | Time (Mus musculus [19]): 99 min

Clc1ccc2c(c1)CCc1cccnc1C2=C1CCN(C2CC=CCC2)CC1 (stereo not given)
Activity [6]: 2.38 g | Time (Cavia porcellus [7]): 262.7 s | Activity [13]: 28.3%

OCCCN1CCC(=C2c3ccc(Cl)cc3CCc3cccnc32)CC1
Time (Mus musculus [1]): 76 min | Time (Mus musculus [2]): 1.46 min | Activity (Mus musculus [3]): Non-toxic | Activity (Mus musculus [4]): Non-toxic | Activity [6]: 1.73 g | Time (Cavia porcellus [7]): 221.9 s | Activity (Ileum [20]): 67.06% | Activity (Mus musculus [8]): Non-toxic | Activity (Mus musculus [10]): Non-toxic | Activity (Mus musculus [11]): Non-toxic | Activity (Mus musculus [12]): Non-toxic | Activity [13]: 45.2% | Activity (Ileum [21]): 58.27% | Time (Mus musculus [15]): 1.54 min | Activity (Mus musculus [16]): Non-toxic | Activity (Ileum [22]): 6.04 g | Activity (Ileum [23]): 6.72 g | Activity (Mus musculus [17]): Non-toxic | Time (Mus musculus [19]): 100 min

CN(C)CCCN1CCC(=C2c3ccc(Cl)cc3CCc3cccnc32)CC1
Activity [6]: 2.66 g | Time (Cavia porcellus [7]): 212.8 s | Activity [13]: 30.4%

ClCCCN1CCC(=C2c3ccc(Cl)cc3CCc3cccnc32)CC1
Time (Mus musculus [1]): 97 min | Time (Mus musculus [2]): 1.58 min | Activity (Mus musculus [3]): Non-toxic | Activity (Mus musculus [4]): Non-toxic | Activity [6]: 1.81 g | Time (Cavia porcellus [7]): 256.9 s | Activity (Mus musculus [8]): Non-toxic | Activity (Mus musculus [10]): Non-toxic | Activity (Mus musculus [11]): Non-toxic | Activity (Mus musculus [12]): Non-toxic | Activity [13]: 43% | Activity (Ileum [21]): 69.51% | Activity (Ileum [14]): 8.56 g | Time (Mus musculus [15]): 1.48 min | Activity (Mus musculus [16]): Non-toxic | Activity (Ileum [23]): 5.68 g | Activity (Mus musculus [17]): Non-toxic | Activity (Ileum [18]): 47.21% | Time (Mus musculus [19]): 120 min

O=C1c2ccccc2C(=O)N1CCCN1CCC(=C2c3ccc(Cl)cc3CCc3cccnc32)CC1
Activity [6]: 2.71 g | Time (Cavia porcellus [7]): 247.9 s | Activity [13]: 26.6%

Clc1ccc2c(c1)CCc1cccnc1C2=C1CCN(C2CCCCC2)CC1
Activity [6]: 2.57 g | Time (Cavia porcellus [7]): 250.3 s | Activity [13]: 29.4%

FCCCN1CCC(=C2c3ccc(Cl)cc3CCc3cccnc32)CC1
Time (Mus musculus [1]): 98 min | Time (Mus musculus [2]): 1.45 min | Activity (Mus musculus [3]): Non-toxic | Activity (Mus musculus [4]): Non-toxic | Activity (Ileum [5]): 9.11 g | Activity [6]: 1.74 g | Time (Cavia porcellus [7]): 269.4 s | Activity (Mus musculus [8]): Non-toxic | Activity (Ileum [9]): 54.35% | Activity (Mus musculus [10]): Non-toxic | Activity (Mus musculus [11]): Non-toxic | Activity (Mus musculus [12]): Non-toxic | Activity [13]: 48.7% | Activity (Ileum [14]): 6.58 g | Time (Mus musculus [15]): 1.47 min | Activity (Mus musculus [16]): Non-toxic | Activity (Mus musculus [17]): Non-toxic | Activity (Ileum [18]): 62.47% | Time (Mus musculus [19]): 123 min

CN1[C@@H]2CC[C@H]1CC(OC(=O)[C@H](CO)c1ccccc1)C2 (stereo partly drawn) [ENDO-ATROPINE]
Activity (Ileum [24]): 74.9% | Activity (Ileum [25]): 3.47 g

Clc1ccc2c(c1)CCc1cccnc1C2=C1CCNCC1 [DESLORATADINE]
Activity [6]: 1.67 g | Time (Mus musculus [26]): 2.23 min | Time (Mus musculus [27]): 93 min | Activity [13]: 49.1% | Time (Cavia porcellus [28]): 278.2 s

NCCCN1CCC(=C2c3ccc(Cl)cc3CCc3cccnc32)CC1
Activity [6]: 2.36 g | Time (Cavia porcellus [7]): 182.8 s | Activity [13]: 26%

Clc1ccc2c(c1)CCc1cccnc1C2=C1CCN(C2CCC(Cl)CC2)CC1 (stereo not given)
Time (Mus musculus [1]): 82 min | Time (Mus musculus [2]): 1.62 min | Activity (Mus musculus [3]): Non-toxic | Activity (Mus musculus [4]): Non-toxic | Activity [6]: 1.29 g | Time (Cavia porcellus [7]): 325.2 s | Activity (Ileum [20]): 70.61% | Activity (Mus musculus [8]): Non-toxic | Activity (Mus musculus [10]): Non-toxic | Activity (Mus musculus [11]): Non-toxic | Activity (Mus musculus [12]): Non-toxic | Activity [13]: 61.1% | Activity (Ileum [21]): 61.39% | Time (Mus musculus [15]): 1.61 min | Activity (Mus musculus [16]): Non-toxic | Activity (Ileum [22]): 4.4 g | Activity (Ileum [23]): 5.59 g | Activity (Mus musculus [17]): Non-toxic | Time (Mus musculus [19]): 103 min

OC1CCC(N2CCC(=C3c4ccc(Cl)cc4CCc4cccnc43)CC2)CC1 (stereo not given)
Activity [6]: 2.93 g | Time (Cavia porcellus [7]): 222 s | Activity [13]: 13%
